For data set [1], the target named is T1, Muscarinic acetylcholine receptor M1 (Rattus norvegicus, UniProt P08482).
T1 sequence (P08482 whole entry): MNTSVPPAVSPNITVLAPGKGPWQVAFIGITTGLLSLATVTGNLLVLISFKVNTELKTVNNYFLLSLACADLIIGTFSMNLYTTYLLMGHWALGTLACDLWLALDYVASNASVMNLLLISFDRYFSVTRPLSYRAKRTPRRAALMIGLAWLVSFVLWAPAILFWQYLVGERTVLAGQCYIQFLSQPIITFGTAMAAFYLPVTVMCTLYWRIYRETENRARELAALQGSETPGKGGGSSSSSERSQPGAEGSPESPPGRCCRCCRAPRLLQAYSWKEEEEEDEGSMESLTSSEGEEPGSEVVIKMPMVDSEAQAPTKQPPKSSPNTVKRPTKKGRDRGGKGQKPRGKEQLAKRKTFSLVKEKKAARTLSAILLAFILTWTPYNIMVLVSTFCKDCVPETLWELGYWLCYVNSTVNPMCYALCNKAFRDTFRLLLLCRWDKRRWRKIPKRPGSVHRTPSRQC
Nature of the data set: Agonist activity at muscarinic acetylcholine receptor M1 in Sprague-Dawley rat brain hippocampal slices assessed as increase in firing rate at CA1 pyramidal neurons after 10 mins by electrophysiology method. The procedure, abridged:
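Rat hippocampal slices; spontaneous action potentials recorded from CA1 pyramidal neurons, read as spike rate. Agonist mode has no carbachol; PAM mode uses an EC20 level of carbachol. Top concentration tested was 3 μM.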

Data set [2] deals with Canis familiaris. Kind of data set: Unbound Cmax in dog plasma at 15 mg/kg, po administered as single dose using spray dried dispersion formulation. The format is ADME, organism-based, Canis lupus familiaris. The settings on record: in vivo.
Data set [3] has as its system Rattus norvegicus. Nature of the data set: Toxicity in rat assessed as convulsions at 45 mg/kg, po administered as single dose after 1 to 6 hrs. The format is organism-based. The settings on record: in vivo.
The test system of data set [4] is Rattus norvegicus. Kind of data set: Unbound AUC (0 to 24 hrs) in rat plasma at 15 mg/kg, po administered as single dose. The following applies: in vivo. The format is ADME, organism-based.
Data set [5] is described as follows: Oral bioavailability in rat at 2 mg/kg administered as single dose. The data set is classed as ADME, organism-based. The settings on record: in vivo.
Data set [6] concerns Canis familiaris. Nature of the data set: Toxicity in dog assessed as vocalization at 15 mg/kg, po administered as single dose using spray dried dispersion formulation after 1 hr. The format is organism-based, Canis lupus familiaris. The settings on record: in vivo.
Data set [7] relates to Canis familiaris. Kind of data set: Cholinergic toxicity in dog assessed as ataxia at 5 mg/kg, po administered as single dose using spray dried dispersion formulation after 2 hrs. The settings on record: in vivo. The data set is classed as organism-based, Canis lupus familiaris. The procedure, abridged: (§1)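 Dog single oral dose escalation: 1/sex at 5 mg/kg for each formulation; 1 female at 15 mg/kg. Spray-dried dispersion: 23% drug loading with 0.5% methylcellulose and 100 mM citrate buffer. Clinical signs timed in approximate hours postdose; unbound plasma Cmax.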

Data set [8] relates to Canis familiaris. Nature of the data set: Unbound AUC (0 to 24 hrs) in dog plasma at 5 mg/kg, po administered as single dose using spray dried dispersion formulation. The data set is classed as ADME, organism-based, Canis lupus familiaris. The settings on record: in vivo.
Data set [9] is described as follows: Half life in rat at 2 mg/kg, po administered as single dose. The format is ADME, organism-based. The following applies: in vivo. The method in brief:
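Rat, single oral dose of 2 mg/kg given as a suspension in 0.5% methylcellulose. Half-life taken after the oral dose.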

In data set [10] the test system is Canis familiaris. Nature of the data set: Cholinergic toxicity in dog assessed as emesis at 5 mg/kg, po administered as single dose using spray dried dispersion formulation after 1 to 4 hrs. The data set is classed as organism-based, Canis lupus familiaris. The following applies: in vivo. The method in brief:
as §1

For data set [11], the system named is Rattus norvegicus. Kind of data set: Cholinergic toxicity in rat at 1 to 5 mg/kg, po administered as single dose. The format is organism-based. The settings on record: in vivo. The procedure, abridged: (§2)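 Rat single oral dose escalation, 3/sex/dose. 1 and 5 mg/kg as a 0.5% methylcellulose suspension; 15 and 45 mg/kg as a nanosuspension (1.25% w/v hydroxypropyl cellulose SL, 0.05% docusate sodium in water).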

The nature of data set [12]: Cholinergic toxicity in po dosed rat administered as single dose after 1 to 1.5 hrs post dose. The settings on record: in vivo. The format is organism-based. The method in brief: as §2
The target in data set [13] is T2, Muscarinic acetylcholine receptor M4 (Homo sapiens, UniProt P08173).
T2 sequence (P08173 whole entry): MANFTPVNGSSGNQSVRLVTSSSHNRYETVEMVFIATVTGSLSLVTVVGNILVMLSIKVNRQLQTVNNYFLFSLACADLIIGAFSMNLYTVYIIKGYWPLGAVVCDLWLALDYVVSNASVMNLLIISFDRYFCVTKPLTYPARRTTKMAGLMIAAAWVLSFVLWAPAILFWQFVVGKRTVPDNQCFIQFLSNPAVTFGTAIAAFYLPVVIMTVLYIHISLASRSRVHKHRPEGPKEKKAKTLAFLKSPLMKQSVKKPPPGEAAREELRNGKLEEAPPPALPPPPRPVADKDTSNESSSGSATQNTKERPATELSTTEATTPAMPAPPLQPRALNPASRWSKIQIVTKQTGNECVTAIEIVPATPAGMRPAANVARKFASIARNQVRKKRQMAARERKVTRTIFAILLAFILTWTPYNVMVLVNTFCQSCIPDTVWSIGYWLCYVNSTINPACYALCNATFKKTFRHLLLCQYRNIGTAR
Kind of data set: Positive allosteric modulation of human muscarinic acetylcholine receptor M4 expressed in CHO cells assessed as increase in acetylcholine-induced cAMP accumulation up to 10 uM after 2 hrs by cAMP-Glo assay. The data set is classed as cell-based. The procedure, abridged:
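Recombinant functional human M2–M5 assays, each run in agonist and PAM modes at concentrations up to 10 μM.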
(In general: Cyclic AMP is a second messenger, typically raised through Gs and lowered through Gi signalling.)

Data set [14] deals with T3, Muscarinic acetylcholine receptor M1 (Homo sapiens, UniProt P11229).
T3 sequence (P11229 whole entry): T1 sequence (P08482 whole entry) with V5A, S254T, S309P, K320R, G337A, V413I
Nature of the data set: Agonist activity at human muscarinic acetylcholine receptor M1 expressed in CHO cells at 30 uM by beta-arrestin recruitment assay relative to acetylcholine. The format is cell-based. For orientation: Arrestin recruitment assays detect the binding of arrestin to an activated receptor.

For data set [15], the system named is Canis familiaris. Nature of the data set: Cholinergic toxicity in dog assessed as transient salivation at 5 mg/kg, po administered as single dose using spray dried dispersion formulation after 1 to 4 hrs. The data set is classed as organism-based, Canis lupus familiaris. The following applies: in vivo. The method in brief:
as §1

A short description of data set [16]: Ratio of unbound AUC in dog brain to plasma at 0.5 mg/kg, po or 0.1 mg/kg, iv administered as single bolus dose. The data set is classed as ADME, organism-based, Canis lupus familiaris.

Residue numbers refer to the chain shown, from its start.

Here are results for 1 compound from ChEMBL document CHEMBL4017487, “Design and Synthesis of γ- and δ-Lactam M1 Positive Allosteric Modulators (PAMs): Convulsion and Cholinergic Toxicity of an M1-Selective PAM with Weak Agonist Activity” (J Med Chem, 2017).

Usually bioavailability stands for dose-corrected exposure relative to a reference, in per cent. The term half-life denotes how long it takes for the measured level to halve. A lower half-life goes with rapid decline. As a reminder, the NOAEL is the highest tested level that showed no adverse finding. Consider `Cc1cc2c(cc1Cc1ccc(-c3cocn3)cc1)C(=O)N([C@H]1CCOC[C@@H]1O)C2`, for which the Activity entry in [1] was “Not Active”; in the data set on Rattus norvegicus [3], “Toxic”; in the data set with Canis familiaris [6], “Toxic”; in the data set with Canis familiaris [7], “Toxic”; with Canis familiaris [10], “Toxic”; in the data set with Rattus norvegicus [11], “Non-Toxic”. The Activity entry is “Not Active” in [13], 50% in data set [14] and “Toxic” with Canis familiaris [15]. In the data set on Canis familiaris [2], this compound yielded a fCmax of 1067 nM. For the same compound, the fAUC in the data set on Rattus norvegicus [4] stood at 20.609 µM·h; in the data set with Canis familiaris [8], 3.85 µM·h. The compound also returned a bioavailability in data set [5] of 91%. For the same compound, the half-life in data set [9] was 6.7 h. The NOAEL in data set [12] was 15 mg/kg. Further, the Kp uu in [16] came to 0.3.
